Assay [1] concerns Mus musculus. Nature of the assay: Animals without tumor after the test against the ADJ/PC6 Plasmacytoma cells of the BALB/C mouse at a dose of 20 mg/kg after 38 days was determined in vivo. The class given is functional, organism-based. Details: dose 20 mg/kg.
Assay [2] deals with Mus musculus. Briefly: Animals without tumor after the test against the ADJ/PC6 Plasmacytoma cells of the BALB/C mouse at a dose of 15 mg/kg after 38 days was determined in vivo. Type of assay: functional, organism-based. Also on record: dose 15 mg/kg.
In assay [3] the test system is Mus musculus. Briefly: Antitumor activity against the ADJ/PC6 Plasmacytoma cells of the BALB/C mouse at a dose of 20 mg/kg after 37 days was determined in vivo. Also on record: dose 20 mg/kg. The class given is functional, organism-based. In outline: (§1)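 Female Balb/C mice, 14–18 g, inoculated subcutaneously with 5 × 10^6 ADJ/PC6 cells in 0.1 mL PBS (day 0). Compounds suspended in olive oil, given intraperitoneally as a single dose (day 1) or triple dose (days 1, 2, 3). Groups usually of 10 animals; cisplatin positive control. Test ran about 38 days; activity read as mean tumor volume as percent of untreated control (T/C, %).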

Assay [4] has as its system Mus musculus. Briefly: Number of deaths against the ADJ/PC6 Plasmacytoma cells of the BALB/C mouse at a dose of 15 mg/kg after 38 days was determined in vivo. Type of assay: functional, organism-based. Also on record: dose 15 mg/kg.
Assay [5] deals with Estrogen receptor (Bos taurus) (UniProt Q9XSB5+P49884). Nature of the assay: In vitro inhibition of 1*10e-9 M [3H]estradiol binding to Estrogen receptor of calf uterine cytosol at 1*10e-5 M. Type of assay: protein assay. In outline:
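Competition of [3H]estradiol binding in calf uterine cytosol (final protein 5 mg/mL); bound and free ligand separated by dextran-coated charcoal; percent inhibition of binding reported.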

Assay [6] concerns Mus musculus. Nature of the assay: Animals without tumor after the test against the ADJ/PC6 Plasmacytoma cells of the BALB/C mouse at a dose of 20 mg/kg after 37 days was determined in vivo. Type of assay: functional, organism-based. Details: dose 20 mg/kg.
In assay [7] the test system is Mus musculus. Briefly: Number of deaths against the ADJ/PC6 Plasmacytoma cells of the BALB/C mouse at a dose of 20 mg/kg after 38 days was determined in vivo. Type of assay: functional, organism-based. Details: dose 20 mg/kg.
The test system of assay [8] is Mus musculus. Briefly: Number of deaths against the ADJ/PC6 Plasmacytoma cells of the BALB/C mouse at a dose of 20 mg/kg after 37 days was determined in vivo; Value denoted as dead/test = 2/10. The class given is functional, organism-based. Details: dose 20 mg/kg.
Assay [9] relates to Rattus norvegicus. Nature of the assay: Compound was tested for the survival against L5222 Leukemia implanted rat at dose 20(60) mg/kg. Type of assay: functional, organism-based. Summed up:
(§2)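 BD IX rats (3–6 months old, half female, half male), six per dose group, given 1 × 10^6 L 5222 cells in 1.0 mL physiological saline i.p. on day 0. The complex was in olive oil at a final 1 mg/mL and given i.p. as three injections, on days 1, 2, 3 or days 1, 5, 9. Read-out is median survival day and percent ILS.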

The test system of assay [10] is Mus musculus. Briefly: Antitumor activity against the ADJ/PC6 Plasmacytoma cells of the BALB/C mouse at a dose of 20 mg/kg after 38 days was determined in vivo; Value denoted as dead/test = 0/10. Also on record: dose 20 mg/kg. The class given is functional, organism-based. In outline: as §1
In assay [11] the test system is Mus musculus. Nature of the assay: Antitumor activity against the ADJ/PC6 Plasmacytoma cells of the BALB/C mouse at a dose of 15 mg/kg after 38 days was determined in vivo; Value denoted as dead/test = 1/10. Also on record: dose 15 mg/kg. Type of assay: functional, organism-based. In outline: as §1
Assay [12] concerns Rattus norvegicus. Briefly: Compound was tested for the increase in life span of L5222 Leukemia implanted rat at dose 20(60) mg/kg. The class given is functional, organism-based. Summed up:
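BD IX rats, 3–6 months old, half female and half male, six per dose group, given 1 × 10^6 L 5222 cells in 1.0 mL physiological saline intraperitoneally (day 0). Complex dissolved in olive oil at 1 mg/mL; three injections on days 1, 2, 3 or 1, 5, 9. Scored as percent increased life span (ILS).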

Assay [13] has as its system Rattus norvegicus. Nature of the assay: Compound was tested for the survival against L5222 Leukemia implanted rat at dose 3.5(10.5) mg/kg. The class given is functional, organism-based. In outline: as §2
Assay [14] has as its system Mus musculus. Briefly: Number of deaths against the ADJ/PC6 Plasmacytoma cells of the BALB/C mouse at a dose of 8 mg/kg after 37 days was determined in vivo. Also on record: dose 8 mg/kg. Type of assay: functional, organism-based.
The next assay deals with MDA-MB-231. Nature of the assay: In vitro incorporation of [3H]thymidine into hormone-independent MDA-MB 231 breast cancer cells. Type of assay: functional, cell-based. The settings on record: Homo sapiens. In outline: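 MDA-MB 231 cells grown in McCoy 5a with 10% newborn calf serum and gentamycin, switched to 5% serum 1 h before the experiment. Compounds added from fresh 1000-fold Me2SO concentrates (final solvent 0.1%). [3H]Thymidine incorporation into TCA-precipitable material measured. Mean of triplicates.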

Assay [15] concerns Rattus norvegicus. Briefly: Compound was tested for the survival against L5222 Leukemia implanted rat at dose 3.5(10.5)mg/kg. Type of assay: functional, organism-based. Summed up:
as §2

Assay [16] has as its system Mus musculus. Nature of the assay: Animals without tumor after the test against the ADJ/PC6 Plasmacytoma cells of the BALB/C mouse at a dose of 8 mg/kg after 37 days was determined in vivo. The class given is functional, organism-based. Also on record: dose 8 mg/kg.
Another assay relates to ADJ/PC6. Briefly: In vitro incorporation of the [3H]thymidine into the ADJ/PC6 Plasmacytoma cells. Type of assay: functional, cell-based. The settings on record: Mus musculus. Summed up: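 ADJ/PC6 tumor taken from passaged female Balb/C mice, minced and gently dispersed, then suspended in Eagle's MEM with 5% heat-inactivated horse serum, Hepes (5 mg/mL) and 0.1% Pluronic F 68, and filtered through gauze. Cells incubated 3 h at 37 °C with shaking, then pulsed with 1 μCi [methyl-3H]thymidine for 2 h. Ice-cold PBS stop, saline washes, sonication. Triplicates.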

Assay [17] relates to Mus musculus. Nature of the assay: Antitumor activity against the ADJ/PC6 Plasmacytoma cells of the BALB/C mouse at a dose of 8 mg/kg after 37 days was determined in vivo. The class given is functional, organism-based. Details: dose 8 mg/kg. Summed up:
as §1

Results on 2 substances are retold here after ChEMBL document CHEMBL1122610, “Dichloro[1,2-bis(4-hydroxyphenyl)ethylenediamine]platinum(II) complexes: an approach to develop compounds with a specific effect on the hormone-dependent mammary carcinoma” (J Med Chem, 1984).

“And” between values parts separate entries of the source, which are not always exact repeats. Identical values can stand only once.

The term T/C denotes the ratio of treated to control. In general, inhibition refers to how much of the control response was suppressed. A lower inhibition goes with little suppression. The ILS is how much longer treated animals lived than controls. As to “(+) R,R-dichloro-[1,2-bis(4-hydroxyphenyl)ethylenediamine]platinum (II)”, the Activity came to 7 in the assay on Mus musculus [1], 7 with Mus musculus [2] and 8 in the assay on Mus musculus [6]. For the same substance, the values for the T/C in the assay with Mus musculus [3], in the assay on Mus musculus [10] and in the assay with Mus musculus [11] were 0%, 0% and 1%, respectively. Further, the Deaths in the assay with Mus musculus [4] turned out to be 1; with Mus musculus [7] it was 0; with Mus musculus [8] it was 2. The inhibition in assay [5] is 11% and 13.7% and 9.7%. For the same substance, in the assay on Rattus norvegicus [9], the Median day of survival came out at 18. In the assay on Rattus norvegicus [12], this substance yielded an ILS of 175%.

For CISPLATIN, the results for the Median day of survival in the assay with Rattus norvegicus [13] and with Rattus norvegicus [15] were 17.5 and 14.5, respectively. Also, in the assay with Mus musculus [14], the Deaths was determined as 0. Further, the ID50 in the assay with MDA-MB-231 worked out at 0.65 µM; in the assay with ADJ/PC6, 9.5 µM. For the same substance, the Activity in the assay on Mus musculus [16] was found to be 10. The same substance showed a T/C in the assay on Mus musculus [17] of 0%.
